Assay [1] deals with Mitogen-activated protein kinase 14 (Homo sapiens) (UniProt Q16539). Description: Inhibition of p38alpha (unknown origin) at 30 uM by microfluidic mobility shift assay relative to control. The method, boiled down: (§1)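 Single-point screen in a 24-enzyme kinase panel using a microfluidic assay. Each compound was tested at […] with ATP at roughly the Km for each enzyme. The pan-AGC inhibitor H-89 served as an internal control on every plate.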

Assay [2] has as its target Ribosomal protein S6 kinase alpha-5 (Homo sapiens, UniProt O75582). Put plainly: Inhibition of MSK1 (unknown origin) at 30 uM by microfluidic mobility shift assay relative to control. In outline: as §1
The target in assay [3] is Proto-oncogene tyrosine-protein kinase Src (Homo sapiens, UniProt P12931). Description: Inhibition of SRC (unknown origin) at 30 uM by microfluidic mobility shift assay relative to control. The method, boiled down: as §1
For assay [4], the target named is Tyrosine-protein kinase Lck (Homo sapiens, UniProt P06239). Description: Inhibition of LCK (unknown origin) at 30 uM by microfluidic mobility shift assay relative to control. In outline: as §1
The target of assay [5] is Mitogen-activated protein kinase 1 (Homo sapiens, UniProt P28482). Put plainly: Inhibition of ERK2 (unknown origin) at 30 uM by microfluidic mobility shift assay relative to control. The method, boiled down: as §1
The target in assay [6] is T1, MAP kinase-activated protein kinase 5 (Homo sapiens) (UniProt Q8IW41).
T1 sequence (whole entry): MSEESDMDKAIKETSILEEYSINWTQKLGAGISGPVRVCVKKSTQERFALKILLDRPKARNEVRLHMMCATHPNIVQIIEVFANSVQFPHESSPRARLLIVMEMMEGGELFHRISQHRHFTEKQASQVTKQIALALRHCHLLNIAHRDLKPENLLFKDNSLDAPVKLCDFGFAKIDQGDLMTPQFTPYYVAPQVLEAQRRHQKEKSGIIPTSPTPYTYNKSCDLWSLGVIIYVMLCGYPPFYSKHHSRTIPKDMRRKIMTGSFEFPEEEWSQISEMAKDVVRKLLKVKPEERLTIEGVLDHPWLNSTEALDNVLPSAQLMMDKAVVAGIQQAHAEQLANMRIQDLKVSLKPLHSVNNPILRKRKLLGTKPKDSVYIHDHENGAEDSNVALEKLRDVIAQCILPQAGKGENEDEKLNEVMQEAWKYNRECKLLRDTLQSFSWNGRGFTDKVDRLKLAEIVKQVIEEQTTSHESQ
Description: Inhibition of MAPKAPK5 (unknown origin) at 30 uM by microfluidic mobility shift assay relative to control. The method, boiled down:
as §1

Tyrosine-protein kinase Lck, sequence (P06239 2-509 limits assumed): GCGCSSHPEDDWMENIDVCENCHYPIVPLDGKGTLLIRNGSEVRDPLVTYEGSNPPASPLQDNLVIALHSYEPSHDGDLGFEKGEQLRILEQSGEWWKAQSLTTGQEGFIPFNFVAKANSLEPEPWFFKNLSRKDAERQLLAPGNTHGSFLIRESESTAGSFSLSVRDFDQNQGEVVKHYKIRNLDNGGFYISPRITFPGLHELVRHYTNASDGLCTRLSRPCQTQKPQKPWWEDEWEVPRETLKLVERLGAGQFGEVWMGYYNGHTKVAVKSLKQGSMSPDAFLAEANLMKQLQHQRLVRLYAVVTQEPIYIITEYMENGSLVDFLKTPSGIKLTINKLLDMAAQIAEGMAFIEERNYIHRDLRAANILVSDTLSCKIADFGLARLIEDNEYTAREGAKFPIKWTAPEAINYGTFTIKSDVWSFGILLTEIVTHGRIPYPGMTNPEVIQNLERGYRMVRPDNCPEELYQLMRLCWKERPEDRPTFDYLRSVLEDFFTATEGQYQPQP
Proto-oncogene tyrosine-protein kinase Src, sequence (P12931 2-536 limits assumed): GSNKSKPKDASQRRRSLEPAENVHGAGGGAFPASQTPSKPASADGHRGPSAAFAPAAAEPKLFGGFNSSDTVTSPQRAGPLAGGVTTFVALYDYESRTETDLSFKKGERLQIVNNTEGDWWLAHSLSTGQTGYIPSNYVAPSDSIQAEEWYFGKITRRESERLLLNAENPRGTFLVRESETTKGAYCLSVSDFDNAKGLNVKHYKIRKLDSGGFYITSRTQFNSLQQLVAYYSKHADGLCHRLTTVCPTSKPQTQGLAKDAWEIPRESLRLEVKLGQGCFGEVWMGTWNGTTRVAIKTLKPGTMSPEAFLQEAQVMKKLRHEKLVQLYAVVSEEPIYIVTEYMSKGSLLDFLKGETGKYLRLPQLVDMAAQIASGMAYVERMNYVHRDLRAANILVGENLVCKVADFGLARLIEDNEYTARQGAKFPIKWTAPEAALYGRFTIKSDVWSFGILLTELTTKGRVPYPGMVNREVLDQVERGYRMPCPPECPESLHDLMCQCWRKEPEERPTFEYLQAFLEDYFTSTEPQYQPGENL
Ribosomal protein S6 kinase alpha-5, sequence (O75582 whole entry, looked up): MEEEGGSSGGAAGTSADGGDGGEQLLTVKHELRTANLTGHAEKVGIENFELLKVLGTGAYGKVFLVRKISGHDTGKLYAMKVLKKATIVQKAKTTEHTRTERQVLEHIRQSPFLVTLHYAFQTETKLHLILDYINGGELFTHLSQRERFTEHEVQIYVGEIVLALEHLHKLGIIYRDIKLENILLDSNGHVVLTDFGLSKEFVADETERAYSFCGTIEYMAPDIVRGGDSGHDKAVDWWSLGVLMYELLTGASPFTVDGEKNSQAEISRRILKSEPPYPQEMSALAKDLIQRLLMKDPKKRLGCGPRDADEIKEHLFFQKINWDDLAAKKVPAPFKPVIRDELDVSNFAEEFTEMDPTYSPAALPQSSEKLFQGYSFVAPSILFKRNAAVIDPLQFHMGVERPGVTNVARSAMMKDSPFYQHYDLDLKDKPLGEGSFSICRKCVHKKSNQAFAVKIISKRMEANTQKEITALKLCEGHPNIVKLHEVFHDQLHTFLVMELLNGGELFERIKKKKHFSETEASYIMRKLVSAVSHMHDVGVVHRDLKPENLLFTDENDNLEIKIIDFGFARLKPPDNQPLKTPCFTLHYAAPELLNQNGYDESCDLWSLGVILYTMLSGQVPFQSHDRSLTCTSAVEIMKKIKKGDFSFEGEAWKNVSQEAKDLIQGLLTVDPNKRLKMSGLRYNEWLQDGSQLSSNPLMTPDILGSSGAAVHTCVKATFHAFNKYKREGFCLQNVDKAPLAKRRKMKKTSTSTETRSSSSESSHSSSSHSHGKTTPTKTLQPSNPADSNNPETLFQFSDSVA
Mitogen-activated protein kinase 14 (Homo sapiens), sequence (Q16539 whole entry): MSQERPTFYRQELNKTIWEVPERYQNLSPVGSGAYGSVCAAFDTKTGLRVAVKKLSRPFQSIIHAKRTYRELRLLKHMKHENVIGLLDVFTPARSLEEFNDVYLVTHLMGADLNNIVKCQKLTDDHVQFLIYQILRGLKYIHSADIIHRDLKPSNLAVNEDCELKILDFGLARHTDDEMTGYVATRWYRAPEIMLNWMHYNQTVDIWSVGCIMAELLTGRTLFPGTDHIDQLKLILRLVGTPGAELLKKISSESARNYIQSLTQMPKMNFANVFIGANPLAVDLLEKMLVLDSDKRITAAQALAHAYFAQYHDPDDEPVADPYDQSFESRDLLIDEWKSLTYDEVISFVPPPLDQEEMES
Mitogen-activated protein kinase 1, sequence (P28482 whole entry): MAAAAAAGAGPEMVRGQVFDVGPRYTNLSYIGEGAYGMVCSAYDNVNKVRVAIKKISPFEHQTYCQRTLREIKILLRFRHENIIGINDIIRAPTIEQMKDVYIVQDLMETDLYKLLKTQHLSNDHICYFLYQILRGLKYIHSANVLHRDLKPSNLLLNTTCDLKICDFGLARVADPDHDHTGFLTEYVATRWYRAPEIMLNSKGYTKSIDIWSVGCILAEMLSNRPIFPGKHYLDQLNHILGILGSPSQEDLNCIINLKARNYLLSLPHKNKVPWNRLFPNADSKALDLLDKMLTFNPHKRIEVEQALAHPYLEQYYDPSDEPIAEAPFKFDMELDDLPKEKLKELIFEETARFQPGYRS

What is called inhibition is the relative decrease from the control value, in per cent. For `c1nc(N2CCC3(CCCOC3)CC2)c2nc[nH]c2n1`, the inhibition in assay [1] was determined as 3%; in assay [2] it was 45%; in assay [3], 41%; in assay [4] it was 37%; in assay [5], 35%; in assay [6], 9%.

Regarding `c1nc(N2CCCC23CCNCC3)c2nc[nH]c2n1`, the inhibition in assay [1] stood at 5%; in assay [2] it was 13%; in assay [3], 6%; in assay [4], 9%; in assay [5] it was 10%; in assay [6] it was 8%.

In the case of `OC1CCC2(CCN(c3ncnc4[nH]cnc34)CC2)NC1` (racemic), the inhibition is 3% in assay [1]; 89% in assay [2]; 38% in assay [3]; 21% in assay [4]; 42% in assay [5]; 30% in assay [6].

For `O=S(=O)(c1cccc2cnccc12)N1CCCC2(CCCNC2)C1` (stereo not drawn), the inhibition was determined as 7% in assay [1]; 38% in assay [2]; 21% in assay [3]; 17% in assay [4]; 8% in assay [5]; 5% in assay [6].

Regarding `c1nc(N2CCC3(CCCNC3)CC2)c2nc[nH]c2n1`, the inhibition in assay [1] amounted to 0%; in assay [2], 98%; in assay [3], 70%; in assay [4] it was 64%; in assay [5], 50%; in assay [6] it was 51%.

For `O=C(C1CCC2(CCN(c3ncnc4[nH]cnc34)CC2)NC1)N1CCOCC1` (racemic), the inhibition was 9% in assay [1]; 62% in assay [2]; 15% in assay [3]; 16% in assay [4]; 20% in assay [5]; 14% in assay [6].

With `c1nc(N2CCC3(CCCCC3)CC2)c2nc[nH]c2n1`, the inhibition in assay [1] is 6%; in assay [2] it was 35%; in assay [3], 32%; in assay [4], 35%; in assay [5], 18%; in assay [6], 6%.

For `O=S(=O)(c1cccc2cnccc12)N1CCCC12CCNCC2`, the inhibition in assay [1] was 0%; in assay [2] it was 47%; in assay [3], 5%; in assay [4], 6%; in assay [5] it was 0%; in assay [6], 7%.

As for `O=C(O)C1CCC2(CCN(c3ncnc4[nH]cnc34)CC2)NC1` (racemic), the inhibition in assay [1] was 21%; in assay [2], 51%; in assay [3] it was 20%; in assay [4], 15%; in assay [5], 37%; in assay [6] it was 0%.

Take `CN(C)C(=O)C1CCC2(CCN(c3ncnc4[nH]cnc34)CC2)NC1` (racemic): the inhibition worked out at 14% in assay [1]; 93% in assay [2]; 16% in assay [3]; 19% in assay [4]; 25% in assay [5]; 18% in assay [6].

For `OCC1CCC2(CCN(c3ncnc4[nH]cnc34)CC2)NC1` (racemic), the inhibition worked out at 14% in assay [1]; 88% in assay [2]; 34% in assay [3]; 15% in assay [4]; 32% in assay [5]; 43% in assay [6].

Take `O=S(=O)(c1cccc2cnccc12)N1CCC2(CCNC2)CC1`: the inhibition in assay [1] is 9%; in assay [2], 41%; in assay [3] it was 10%; in assay [4], 10%; in assay [5] it was 4%; in assay [6] it was 18%.

Regarding `O=S(=O)(c1cccc2cnccc12)N1CCC2(CCC(O)CN2)CC1` (racemic), the inhibition in assay [1] stood at 2%; in assay [2], 89%; in assay [3], 29%; in assay [4], 19%; in assay [5], 8%; in assay [6] it was 49%.

Take `CNC(=O)C1CCC2(CCN(c3ncnc4[nH]cnc34)CC2)NC1` (racemic): the inhibition in assay [1] worked out at 16%; in assay [2], 80%; in assay [3], 24%; in assay [4], 31%; in assay [5] it was 30%; in assay [6] it was 21%.

Take `c1nc(N2CCC3(CCCCN3)CC2)c2nc[nH]c2n1`: the inhibition in assay [1] came out at 3%; in assay [2] it was 88%; in assay [3], 25%; in assay [4] it was 25%; in assay [5], 50%; in assay [6] it was 11%.

Consider `COC(=O)C1CCC2(CCN(c3ncnc4[nH]cnc34)CC2)NC1` (racemic), for which the inhibition in assay [1] was 8%; in assay [2] it was 48%; in assay [3], 26%; in assay [4], 16%; in assay [5] it was 19%; in assay [6] it was 21%.

Consider `O=S(=O)(c1cccc2cnccc12)N1CCC2(CCCNC2)CC1`, for which the inhibition amounted to 9% in assay [1]; 36% in assay [2]; 35% in assay [3]; 9% in assay [4]; 13% in assay [5]; 11% in assay [6].

For `O=S(=O)(c1cccc2cnccc12)N1CCC2(CCCCN2)CC1`, the inhibition was determined as 7% in assay [1]; 76% in assay [2]; 12% in assay [3]; 15% in assay [4]; 9% in assay [5]; 25% in assay [6].

On to `c1nc(N2CCC3(CCCN3)CC2)c2nc[nH]c2n1`, for which the inhibition was 2% in assay [1]; 95% in assay [2]; 24% in assay [3]; 21% in assay [4]; 50% in assay [5]; 29% in assay [6].

With `c1ccc(C2CCC3(CCN(c4ncnc5[nH]cnc45)CC3)NC2)cc1` (stereo not drawn), the inhibition is 10% in assay [1]; 78% in assay [2]; 33% in assay [3]; 62% in assay [4]; 35% in assay [5]; 23% in assay [6].

For `OC1CCNC2(CCN(c3ncnc4[nH]cnc34)CC2)C1` (racemic), the inhibition in assay [1] stood at 4%; in assay [2], 93%; in assay [3] it was 22%; in assay [4], 14%; in assay [5] it was 32%; in assay [6], 32%.

On to `c1nc(N2CCC3(CCCCO3)CC2)c2nc[nH]c2n1`, for which the inhibition in assay [1] worked out at 0%; in assay [2], 49%; in assay [3], 49%; in assay [4] it was 52%; in assay [5] it was 28%; in assay [6], 24%.

With `c1nc(N2CCC3(CCNC3)CC2)c2nc[nH]c2n1`, the inhibition in assay [1] is 3%; in assay [2] it was 94%; in assay [3], 61%; in assay [4] it was 86%; in assay [5], 38%; in assay [6] it was 41%.

Take `NC1(Cc2ccccc2)CCN(S(=O)(=O)c2cccc3cnccc23)CC1`: the inhibition in assay [1] was 10%; in assay [2] it was 58%; in assay [3], 6%; in assay [4], 15%; in assay [5] it was 17%; in assay [6], 0%.

Take `NC1(Cc2ccccc2)CCN(c2ncnc3[nH]cnc23)CC1`: the inhibition in assay [1] was found to be 11%; in assay [2], 73%; in assay [3] it was 63%; in assay [4], 71%; in assay [5], 67%; in assay [6] it was 40%.

With `O=S(=O)(c1cccc2cnccc12)N1CCC2(CC1)CC(O)CCN2` (racemic), the inhibition stood at 1% in assay [1]; 86% in assay [2]; 18% in assay [3]; 26% in assay [4]; 9% in assay [5]; 18% in assay [6].

Regarding `O=S(=O)(c1cccc2cnccc12)N1CCCC2(CCNCC2)C1`, the inhibition in assay [1] came out at 2%; in assay [2], 39%; in assay [3], 5%; in assay [4], 11%; in assay [5] it was 2%; in assay [6] it was 0%.

Take `O=S(=O)(c1cccc2cnccc12)N1CCC2(CCCN2)CC1`: the inhibition came out at 0% in assay [1]; 85% in assay [2]; 10% in assay [3]; 6% in assay [4]; 7% in assay [5]; 15% in assay [6].
